TAAR1 ag = human TAAR1 agonism | Q96RJ0 | CHO RD-HGA16 TAAR1, Fluo-8 calcium fluorescence; vehicle wells 0%, saturating PEA agonist 100% | activation, % at 3 µM | hit rate 0.99% among 360,000;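 active means activation above the mean activation of all test compounds in the run plus 3 SD, cut at about 38% in these data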
Target sequence (Q96RJ0 whole entry, looked up): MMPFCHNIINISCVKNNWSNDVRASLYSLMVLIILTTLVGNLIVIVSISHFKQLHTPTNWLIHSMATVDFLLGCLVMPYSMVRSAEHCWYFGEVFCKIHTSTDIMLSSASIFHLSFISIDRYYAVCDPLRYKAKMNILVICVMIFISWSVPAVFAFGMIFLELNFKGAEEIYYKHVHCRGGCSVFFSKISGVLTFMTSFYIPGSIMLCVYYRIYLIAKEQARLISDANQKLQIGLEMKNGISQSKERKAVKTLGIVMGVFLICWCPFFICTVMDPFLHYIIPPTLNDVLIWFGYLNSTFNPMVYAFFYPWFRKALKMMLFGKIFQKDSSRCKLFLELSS
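Test system: RD-HGA16 (CHO) cells co-expressing Gα16 and hTAAR1 / Benchmarks: DMSO vehicle as 0%, PEA at EC100 as 100% / Repeats: no replicates (n 1) / Measure: % activation from peak over basal fluorescence ratio, DMSO-to-PEA scaled / Timing: 17-24 h plating, Fluo-8 75 min 37 °C, 30 min RT / Technique: kinetic Fluo-8 calcium fluorescence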
OX1R antag-1 = antagonists of human orexin 1 receptor (OX1R) | inhibition, % at 6.6 µM | AID 485270 | hit rate 1.8% among 330,000 | OX1R-expressing cells, FRET antagonist read-out; in the data active means inhibition mostly above about 38%, no sharp cut-off; inactive means mostly below about 40%;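 further: 0% = agonist challenge alone and 100% = reference antagonist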
OX1R antag-2 = blocks the human orexin 1 receptor; CHO/OX1R cells, Fluo-8 calcium fluorescence, orexin A; inhibition, % at 5 µM; hit rate 0.43% among 330,000;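 active means inhibition above its plate's threshold, mean inhibition of all tested compounds on the plate plus 3 SD, cut at about 37% in these data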;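 further: 0% = orexin A challenge wells and 100% = SB-334867-A antagonist wells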
CHO parental Ca = counter-screen: ATP calcium response change in parental CHO cells; parental CHO-K1, ATP-induced calcium, Fluo-8 fluorescence; inhibition, % at 5.6 µM; hit rate 0.63% among 330,000;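 active means inhibition above that plate's mean sample inhibition plus 3 SD, cut at about 26% in these data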;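 further: 0% = ATP-challenged DMSO wells and 100% = DMSO wells without ATP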
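Assay system: untransfected parental CHO cell line. Also added: ATP agonist challenge. Dosing: one dose, 5.6 µM nominal. Measured by: Fluo-8 fluorescence. Read-out: % inhibition. Benchmarks: ATP wells versus no-ATP DMSO wells. Repeats: no replicates.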
GPR7 antagonist = antagonists of human GPR7 (neuropeptides B/W receptor 1) | P48145 | GPR7-expressing cells, fluorescence antagonist assay | AID 1861 | hit rate 1.1% among 290,000 | inhibition, % at 4.4 µM; in the data active means inhibition above about 16%, passing the limit was not always enough;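 further: cells stimulated with the agonist NPW; 0% = agonist with vehicle and 100% = vehicle without agonist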
Target sequence (P48145 whole entry, looked up): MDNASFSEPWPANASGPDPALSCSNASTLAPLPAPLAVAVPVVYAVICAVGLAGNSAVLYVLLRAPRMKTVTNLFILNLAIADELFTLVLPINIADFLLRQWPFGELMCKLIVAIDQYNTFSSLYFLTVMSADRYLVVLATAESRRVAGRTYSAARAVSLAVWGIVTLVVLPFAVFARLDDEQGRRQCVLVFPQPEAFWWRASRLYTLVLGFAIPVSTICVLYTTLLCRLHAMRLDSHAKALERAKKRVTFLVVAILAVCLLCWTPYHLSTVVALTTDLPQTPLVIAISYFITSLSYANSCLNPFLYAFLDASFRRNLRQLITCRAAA
TAAR1 antag = human TAAR1 antagonism. CHO RD-HGA16 TAAR1, Fluo-8 calcium fluorescence, antagonist. hit rate 1.5% among 360,000. Q96RJ0. inhibition, % at 3 µM;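 active means inhibition above a per-plate cutoff, the mean inhibition of test compounds on that plate plus 3 SD, cut at about 49% in these data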;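 further: 0% = DMSO plus EC80 beta-PEA response and 100% = DMSO alone without agonist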
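System: RD-HGA16 CHO cells with stable hTAAR1 and Gα16 | Probe or stimulus: EC80 β-phenethylamine stimulus | Dosing: 3 µM, single point | Times: Dye loading 75 min at 37 °C, then 30 min room temperature | Measured by: Fluo-8 calcium-sensitive fluorescence | Read-out basis: % inhibition of agonist calcium response | Replicates: n of 1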
GPR7 antag cf = human GPR7 antagonism, confirmation assay. shares compounds with GPR7 antagonist. GPR7-expressing cells, calcium fluorescence antagonist mode. inhibition, % at 4.4 µM. hit rate 52% among 2,400. AID 1952; in the data active means inhibition above about 24%;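 further: stimulated with the GPR7 agonist NPW; 0% = agonist plus vehicle and 100% = vehicle alone without agonist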
MCHR1 antag = MCHR1 (human) antagonism in GPR7 counter-screen. shares compounds with GPR7 antagonist. hit rate 62% among 2,400. inhibition, % at 4.4 µM. MCHR1-expressing cells, fluorescence antagonist assay; in the data active means inhibition above about 22%;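 further: 0% = vehicle with agonist and 100% = vehicle without agonist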
* hit, by the source's call; x = no result shown. Only some compounds are listed: those with a hit (about 4.6% of all), similar ones and a draw of the others.

SMILES	TAAR1 ag	OX1R antag-1	OX1R antag-2	CHO parental Ca	GPR7 antagonist	TAAR1 antag	GPR7 antag cf	MCHR1 antag
COc1ccccc1N1C(=O)c2cccc3c(N(C)CCO)ccc(c23)C1=O	22	4	4	8	-11	8	x	x
Cc1cc(N2CCN(C(c3ccccc3)c3ccccc3)CC2)n2ncnc2n1	21	5	-23	-7	-7	35	x	x
COc1ccc(N2CCN(CCNS(=O)(=O)c3cccc4nsnc34)CC2)cc1	5	x	x	x	-5	9	x	x
O=C(CSc1nnnn1-c1cccc2c1CCCC2)NC1CCCC1	5	25	-10	-4	34*	18	20	26*
O=[N+]([O-])c1ccc(N2CCN(c3ccccc3)CC2)cc1	2	-4	-6	7	2	-3	x	x
Cc1cc(C)c2c(N)c(C(=O)c3ccccc3Cl)sc2n1	15	12	7	-2	-2	34	x	x
CC1CNC(=S)N(c2ccccc2)C1=O (stereo not drawn)	1	x	x	x	x	-6	x	x
CN(C)CCOC(=O)/C(=C/c1cn(C)c2ccccc12)NC(=O)c1ccccc1	4	22	-10	-16	6	-13	x	x
COc1ccc(CCN(Cc2ccccn2)C(=S)Nc2ccccc2F)cc1OC	1	32	-20	-5	2	-15	x	x
COc1cc(OC)cc(C(=O)N2CCCC(Nc3ccc(F)cc3)C2)c1 (stereo not drawn)	-1	16	-40	-18	28*	-11	-15	-11
O=C(CCN1CCc2ccccc2C1)c1ccc2c(c1)OCCO2	x	11	-36	-11	23*	x	12	22*
COc1ccccc1C(=O)N1CCN(c2cccc(Cl)c2)CC1	10	18	-17	-21	25*	3	15	25*
COc1ccc([C@H]2C[C@@H](n3cc(C4CC4)nn3)[C@H](O)CN2C(=O)c2cccs2)cc1	2	x	x	x	x	-4	x	x
CCN1CCN(C(=O)c2ccc3c(c2)N(Cc2ccc(C)cc2)CCS3)CC1	3	19	-19	-31	x	-22	x	12
COc1ccc(Oc2ccc(/C=C/C(=O)c3ccc(O)cc3)cc2[N+](=O)[O-])cc1	1	43	5	5	26*	30	77*	87*
O=C(NCCN1C(=O)S/C(=C\c2ccc(Cl)c(Cl)c2)C1=O)c1cnccn1	7	6	-3	-1	-3	19	x	x
CCN(CCNC(=O)CN(C)S(=O)(=O)c1cccc2nsnc12)c1ccccc1	15	16	-16	-26	3	24	x	x
Cc1ccc(S(=O)(=O)NCc2ccc(C(=O)NCc3cccnc3)cc2)cc1	x	15	-18	-14	23*	x	-4	0
CC(C)(C)c1cc(Cl)ccc1OCCOCCN1CCCC1	17	-2	-1	-6	24*	10	35*	41*
CC(=O)c1ccc(N2CCN(c3ncccn3)CC2)c([N+](=O)[O-])c1	0	30	3	10	35*	8	13	18
COc1ccc(CN(C)CC(O)COC(c2ccc(OC)cc2)c2ccc(OC)cc2)cc1 (stereo not drawn)	15	4	12	8	28*	3	42*	31*
COc1cc(OC)c(CN2CCc3c([nH]c4ccccc34)C2)cc1Br	26	27	-1	-12	29*	7	21	5
COc1ccccc1CNC(=O)Nc1nc(C(N)C(C)C)cs1 (stereo not drawn)	2	x	x	x	x	2	x	x
NC(=O)c1cc(Cl)ccc1OCC(=O)N1CCCc2ccccc21	6	16	-12	-6	-6	17	x	x
O=C(NCCc1ccco1)C(=O)NCC1OCCCN1S(=O)(=O)c1ccc(F)cc1 (stereo not drawn)	4	38	13	-10	24*	-20	-1	2
SMILES	TAAR1 ag	OX1R antag-1	OX1R antag-2	CHO parental Ca	GPR7 antagonist	TAAR1 antag	GPR7 antag cf	MCHR1 antag
COc1ccc(-n2c(SCCC#N)nnc2-c2cc(Cl)ccc2OC)cc1Cl	14	6	-26	-8	24*	22	40*	46*
O=C(CNC(=O)C1COc2ccccc2O1)N/N=C\c1cccc(O)c1 (stereo not drawn)	22	13	-17	-7	-10	-11	x	x
O=C(C1COc2ccccc2O1)N1CCCCC1 (stereo not drawn)	1	8	1	-6	x	-1	x	x
Cc1cccc(C)c1N(CC(O)Cn1c2ccccc2c2ccccc21)S(C)(=O)=O (stereo not drawn)	9	32	13	-9	29*	19	37*	36*
CCS(=O)(=O)c1ncc(Cl)c(C(=O)Nc2ccc(S(=O)(=O)N3CCCC(C)C3)cc2)n1 (stereo not drawn)	4	31	41*	47*	59*	32	86*	97*
Cc1cccnc1C(NC(=O)C1CCN(CCCOc2ccccc2)CC1)c1ccc(F)cc1 (stereo not drawn)	0	x	x	x	x	-8	x	x
CCCNS(=O)(=O)c1ccc(CCC(=O)N2CCN(c3ccc(F)cc3)CC2)cc1	-2	16	-1	-9	-1	-18	x	x
CCOn1c(=O)c[n+]([O-])c2ccccc21	3	40	-8	-7	-19	-25	x	x
COc1ccc(S(=O)(=O)N(C)C[C@H]2Oc3ccc(NC(=O)NC4CCCCC4)cc3C(=O)N([C@H](C)CO)C[C@@H]2C)cc1	3	1	-23	-14	x	8	x	x
O=C(Nc1ccc2ccccc2c1)c1cnccn1	4	2	14	-13	-11	2	x	x
Cc1ccc(NC(=S)N(CCCN2CCCC(C)C2)Cc2ccco2)cc1C (stereo not drawn)	3	-2	-13	-11	-2	-24	x	x
COc1ccccc1CC(=O)N1CCC(n2nccc2NC(=O)C2CCOC2)CC1 (stereo not drawn)	1	10	-4	-5	0	-22	x	x
CCCCNCCCOc1ccc(C)cc1Br	29	8	-17	-12	0	0	x	x
Cc1cc(C)c2sc(NC(=O)CN3C(=O)CCC3=O)nc2c1	6	6	-12	-19	2	-27	x	x
O=C(NC1CCCCC1)C(c1ccccc1F)N(Cc1ccco1)C(=O)Cn1nnc2ccccc21 (stereo not drawn)	5	21	-27	-31	29*	3	43*	31*
CCOc1ccc2nc(NC(=O)CSc3cn[nH]n3)sc2c1	-1	34	-2	5	22*	14	-4	6
COc1cc(C(=O)N/N=C/c2coc3ccc(Cl)cc3c2=O)ccc1O	3	15	4	1	31*	-10	-7	-1
O=C(Cc1n[nH]c(=O)c2ccccc12)OCC(=O)c1ccc2c(c1)OCCO2	6	25	-19	-19	28*	2	-9	15

Screening results: PubChem, The Scripps Research Institute Molecular Screening Center
